This note sets out measurements from PMC9184248 (Journal of Pesticide Science, 2022).

Experiment in all cases: two-electrode voltage clamp, Xenopus oocytes
Common to all, as to assay type: cell-based

Experiment [1] addresses T1, LsRDLR (Laodelphax striatellus RDL GABA receptor) (Laodelphax striatellus, UniProt Q0ECT5).
T1 sequence (Q0ECT5 23-487): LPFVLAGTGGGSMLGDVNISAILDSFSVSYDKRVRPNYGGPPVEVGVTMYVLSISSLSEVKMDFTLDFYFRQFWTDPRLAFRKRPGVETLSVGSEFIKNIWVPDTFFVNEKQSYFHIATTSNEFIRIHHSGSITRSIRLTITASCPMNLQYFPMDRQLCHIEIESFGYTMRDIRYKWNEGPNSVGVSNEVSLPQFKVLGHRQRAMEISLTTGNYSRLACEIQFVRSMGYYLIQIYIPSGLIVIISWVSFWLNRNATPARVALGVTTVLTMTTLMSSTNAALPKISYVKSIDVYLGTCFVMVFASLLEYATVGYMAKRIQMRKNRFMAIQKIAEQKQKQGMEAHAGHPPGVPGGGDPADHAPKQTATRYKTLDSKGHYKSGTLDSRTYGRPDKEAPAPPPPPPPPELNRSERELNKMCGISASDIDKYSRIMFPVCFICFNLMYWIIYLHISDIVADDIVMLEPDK
The note with it: read-out: % of control GABA response remaining at 30 μM gabazine.

Experiment [2] concerns the target T2, LsRDLR (Laodelphax striatellus RDL GABA receptor) (Laodelphax striatellus, UniProt Q0ECT5, F128Y/Y91F).
T2 sequence (Q0ECT5 23-487 Y91F/F128Y): T1 sequence (Q0ECT5 23-487)
The method in brief:
(§1)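 WT or site-directed mutant LsRDL cRNA (5 ng) injected into defolliculated Xenopus oocytes, which were then held 48 hr at 16°C in SOS (pH 7.6). Clamped at −80 mV, perfused with SOS at 18–20°C. GABA applied for 3 sec at 30–60 sec intervals. EC50 from a four-parameter variable-slope logistic fit; ≥6 oocytes from ≥2 frogs; mean±S.D.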

The target in experiment [3] is T1, LsRDLR (Laodelphax striatellus RDL GABA receptor). The method in brief: as §1
In experiment [4] the target is T3, LsRDLR (Laodelphax striatellus RDL GABA receptor) (Laodelphax striatellus, UniProt Q0ECT5, F128Y/F95S).
T3 sequence (Q0ECT5 23-487 F95S/F128Y): T1 sequence (Q0ECT5 23-487)
In a few lines: as §1

For experiment [5], the target named is T4, LsRDLR (Laodelphax striatellus RDL GABA receptor) (Laodelphax striatellus, UniProt Q0ECT5, Y91F).
T4 sequence (Q0ECT5 23-487 Y91F): T1 sequence (Q0ECT5 23-487)
In a few lines:
as §1

Experiment [6] has as its target T5, LsRDLR (Laodelphax striatellus RDL GABA receptor) (Laodelphax striatellus, UniProt Q0ECT5, F95S/Y91F).
T5 sequence (Q0ECT5 23-487 Y91F/F95S): T1 sequence (Q0ECT5 23-487)
In a few lines: as §1

Experiment [7] deals with T6, LsRDLR (Laodelphax striatellus RDL GABA receptor) (Laodelphax striatellus, UniProt Q0ECT5, F95S).
T6 sequence (Q0ECT5 23-487 F95S): T1 sequence (Q0ECT5 23-487)
The method in brief: as §1

Experiment [8] concerns the target T7, LsRDLR (Laodelphax striatellus RDL GABA receptor) (Laodelphax striatellus, UniProt Q0ECT5, F128Y).
T7 sequence (Q0ECT5 23-487 F128Y): T1 sequence (Q0ECT5 23-487)
In a few lines: as §1

The target of experiment [9] is T8, LsRDLR (Laodelphax striatellus RDL GABA receptor) (Laodelphax striatellus, UniProt Q0ECT5, F128Y/F95S/Y91F).
T8 sequence (Q0ECT5 23-487 Y91F/F95S/F128Y): T1 sequence (Q0ECT5 23-487)
In a few lines:
as §1

As for `COc1ccc(-c2ccc(=N)n(CCCC(=O)O)n2)cc1` [gabazine, 2-(3-carboxypropyl)-6-(4-methoxyphenyl)-2,3-dihydropyridazin-3-iminium bromide], the remaining activity at 30 µM in [1] is 77.8 ± 8%.

On to `NCCCC(=O)O` [GABA], for which the EC50 in experiment [2] stood at 37.3 ± 11.8 µM; in experiment [3] it was 6.83 ± 3.74 µM; in experiment [4] it was 25.6 ± 11.9 µM; in [5], 131 ± 45 µM; in experiment [6], 63.2 ± 23.8 µM; in [7] it was 4.08 ± 1.31 µM. For the same compound, the values for the EC50 in experiment [8] and in [9] were 43.7 ± 10.2 µM and 15.4 ± 3.7 µM, respectively.
